Key:
Mus musculus [1] = assay: Neurotoxicity in ip dosed CF1 albino mouse assessed as minimal motor impairment; format: toxicity, organism-based; details: mouse, in vivo
Summary of the method: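 Mice: male CF no. 1 albino (18-25 g), ip dosing in 0.5% methylcellulose. Minimal motor impairment was scored, with doses varied to give four points between no impairment and all animals impaired.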

Mus musculus [2] = assay: Anticonvulsant activity in ip dosed CF1 albino mouse assessed as protection against 32 mA current-induced seizure by 6Hz psychomotor seizure test; format: functional
Summary of the method: (§1)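 In the 6 Hz psychomotor seizure test, male CF no. 1 albino mice (18-25 g) received the compound ip in 0.5% methylcellulose. Stimulation was at 32 or 44 mA. Doses were varied to give 3-4 points between 0% and 100% protection, and ED50 with 95% confidence interval came from probit analysis.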

Mus musculus [3] = species: Mus musculus; assay: Protective index, ratio of TD50 for CF1 albino mouse to ED50 for 32 mA current-induced CF1 albino mouse seizure model; format: functional
Summary of the method: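 Protective index is the mouse TD50 (minimal motor impairment) divided by the 6 Hz test ED50 at 32 or 44 mA. Male CF no. 1 mice were dosed ip in 0.5% methylcellulose, and values came from probit analysis.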

Mus musculus [4] = assay: Anticonvulsant activity in ip dosed CF1 albino mouse assessed as protection against 44 mA-current-induced seizure by 6Hz psychomotor seizure test; format: functional; summary of the method: as §1
Mus musculus [5] = assay: Anticonvulsant activity in CF1 albino mouse assessed as protection against maximal electroshock-induced seizures at 50 mg/kg, ip after 4 hrs; format: functional, organism-based; parameters: dose 50 mg/kg
Summary of the method: (§2)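 Adult male CF no. 1 albino mice (18-25 g). Test compound suspended in 0.5% methylcellulose and given intraperitoneally at 0.01 mL/g body weight. Maximal electroshock challenge at the stated time. Read-out is the number of animals protected over the number tested; neurotoxicity is scored in parallel.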

Mus musculus [6] = assay: Anticonvulsant activity in CF1 albino mouse assessed as protection against maximal electroshock-induced seizures at 50 mg/kg, ip after 0.5 hrs; format: functional, organism-based; parameters: dose 50 mg/kg; summary of the method: as §2
Mus musculus [7] = assay: Anticonvulsant activity in CF1 albino mouse assessed as protection against scMet-induced seizures at 50 mg/kg, ip after 0.5 hrs; format: functional, organism-based; parameters: dose 50 mg/kg
Summary of the method: (§3)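 Adult male CF no. 1 albino mice (18-25 g) dosed intraperitoneally with compound suspended in 0.5% methylcellulose (0.01 mL/g). Convulsant challenge given subcutaneously as a 0.85% pentylenetetrazol solution in 0.9% saline. Read-out is animals protected over animals tested, with neurotoxicity scored in parallel.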

Mus musculus [8] = assay: Anticonvulsant activity in CF1 albino mouse assessed as protection against scMet-induced seizures at 50 mg/kg, ip after 4 hrs; format: functional, organism-based; parameters: dose 50 mg/kg; summary of the method: as §3
Mus musculus [9] = assay: Neurotoxicity in CF1 albino mouse at 50 mg/kg, ip after 4 hrs; format: toxicity, organism-based; parameters: dose 50 mg/kg, route intraperitoneal; details: in vivo
Summary of the method: (§4)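 Male CF no. 1 albino mice (18-25 g) received a single ip dose as a suspension in 0.5% methylcellulose. The read-out was the number of animals showing neurotoxicity (minimal motor impairment) over the number tested.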

Mus musculus [10] = assay: Anticonvulsant activity in CF1 albino mouse assessed as protection against maximal electroshock-induced seizures at 150 mg/kg, ip after 4 hrs; format: functional, organism-based; parameters: dose 150 mg/kg; summary of the method: as §2
Mus musculus [11] = assay: Anticonvulsant activity in CF1 albino mouse assessed as protection against maximal electroshock-induced seizures at 450 mg/kg, ip after 4 hrs; format: functional, organism-based; parameters: dose 450 mg/kg; summary of the method: as §2
Mus musculus [12] = assay: Anticonvulsant activity in CF1 albino mouse assessed as protection against scMet-induced seizures at 150 mg/kg, ip after 0.5 hrs; format: functional, organism-based; parameters: dose 150 mg/kg; summary of the method: as §3
Mus musculus [13] = assay: Anticonvulsant activity in CF1 albino mouse assessed as protection against scMet-induced seizures at 450 mg/kg, ip after 0.5 hrs; format: functional, organism-based; parameters: dose 450 mg/kg; summary of the method: as §3
Mus musculus [14] = assay: Anticonvulsant activity in CF1 albino mouse assessed as protection against scMet-induced seizures at 150 mg/kg, ip after 4 hrs; format: functional, organism-based; parameters: dose 150 mg/kg; summary of the method: as §3
Mus musculus [15] = assay: Anticonvulsant activity in CF1 albino mouse assessed as protection against scMet-induced seizures at 450 mg/kg, ip after 4 hrs; format: functional, organism-based; parameters: dose 450 mg/kg; summary of the method: as §3
Mus musculus [16] = assay: Neurotoxicity in CF1 albino mouse at 450 mg/kg, ip after 0.5 hrs; format: toxicity, organism-based; parameters: dose 450 mg/kg, route intraperitoneal; details: in vivo; summary of the method: as §4
Mus musculus [17] = assay: Neurotoxicity in CF1 albino mouse at 150 mg/kg, ip after 4 hrs; format: toxicity, organism-based; parameters: dose 150 mg/kg, route intraperitoneal; details: in vivo; summary of the method: as §4
Mus musculus [18] = assay: Anticonvulsant activity in CF1 albino mouse assessed as protection against maximal electroshock-induced seizures at 150 mg/kg, ip after 0.5 hrs; format: functional, organism-based; parameters: dose 150 mg/kg; summary of the method: as §2
Mus musculus [19] = assay: Anticonvulsant activity in CF1 albino mouse assessed as protection against maximal electroshock-induced seizures at 450 mg/kg, ip after 0.5 hrs; format: functional, organism-based; parameters: dose 450 mg/kg; summary of the method: as §2

Structure (SMILES)	ED50 (Mus musculus [1])	ED50 (Mus musculus [2])	PI (Mus musculus [3])	ED50 (Mus musculus [4])	Activity (Mus musculus [5])	Activity (Mus musculus [6])	Activity (Mus musculus [7])	Activity (Mus musculus [8])	Activity (Mus musculus [9])	Activity (Mus musculus [10])	Activity (Mus musculus [11])	Activity (Mus musculus [12])	Activity (Mus musculus [13])	Activity (Mus musculus [14])	Activity (Mus musculus [15])	Activity (Mus musculus [16])	Activity (Mus musculus [17])	Activity (Mus musculus [18])	Activity (Mus musculus [19])
CC1(C)C(C(N)=O)C1(C)C	99 mg/kg	72 mg/kg	1.4	> 200 mg/kg															
CC1(C)C(C)(C)C1(Br)C(N)=O					Non-toxic	Non-toxic	Non-toxic	Non-toxic	Non-toxic	Non-toxic	Non-toxic	Non-toxic	Non-toxic	Non-toxic	Non-toxic	Toxic	Non-toxic	Non-toxic	Non-toxic

From ChEMBL document CHEMBL1153988 (J Med Chem, 2009)
